Key:
[1] = subcutaneous nondepot pharmacokinetics in mice; assay type: in vivo, mouse
Method in brief: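 Male C57BL/6J mice (n = 3 per dose) got a single nondepot s.c. injection.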

[2] = intravenous pharmacokinetics in rats; assay type: in vivo; details: male, Wistar Hannover, rat, plasma, 0.1 mg/kg
Method in brief: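 Jugular vein-cannulated male Wistar Hannover rats (250–300 g; n = 3) got a single i.v. bolus at 1 ml/kg. The native peptide was in 10% propylene glycol/90% 20 mM sodium phosphate, pH 7.4; the analog in 10% SEDDs/90% 20 mM phosphate, pH 5. Serial cannula blood was drawn predose and at 0.033–24 hours. Plasma standard curve ran 0.1–250 ng/ml with 1/x2 linear regression.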

hOTR (oxytocin receptor) = target: T1, hOTR (oxytocin receptor) (Homo sapiens, UniProt P30559); assay type: cell-based; details: calcium flux, normalized to control responses
T1 sequence (P30559 1-389): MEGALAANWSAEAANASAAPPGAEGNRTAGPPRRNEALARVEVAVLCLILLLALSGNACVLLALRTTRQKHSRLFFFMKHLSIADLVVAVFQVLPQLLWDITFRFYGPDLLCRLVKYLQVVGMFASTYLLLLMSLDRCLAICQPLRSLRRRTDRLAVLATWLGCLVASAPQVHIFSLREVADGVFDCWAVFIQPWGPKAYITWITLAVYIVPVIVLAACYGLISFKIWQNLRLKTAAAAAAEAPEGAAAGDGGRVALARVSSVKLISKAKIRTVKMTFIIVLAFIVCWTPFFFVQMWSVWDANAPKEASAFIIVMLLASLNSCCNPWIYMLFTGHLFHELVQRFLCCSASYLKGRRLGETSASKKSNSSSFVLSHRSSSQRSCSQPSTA

V1a receptor = V1a receptor (Homo sapiens, UniProt P37288); assay: V1a receptor functional agonist assay; assay type: cell-based
[3] = subcutaneous depot pharmacokinetics in mice; assay type: in vivo, mouse
Method in brief: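 Male C57BL/6J mice (n = 2) got a single s.c. injection (100 µl) in a lipid-based gel depot designed for sustained release over at least 48 hours. Retro-orbital blood was drawn at 0.5, 1, 2, 4, 6 and 24 hours. Plasma standard curves were 0.5–1000 ng/ml (analog) and 0.5–500 ng/ml (native peptide), 1/x2 regression. Free concentrations were derived with fu,p.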

[4] = mice, s.c. 1 mg/kg, nondepot formulation
[5] = male, C57BL/6J, mouse, plasma, sc, 20 mg/kg

Sequence of V1a receptor (P37288 whole entry): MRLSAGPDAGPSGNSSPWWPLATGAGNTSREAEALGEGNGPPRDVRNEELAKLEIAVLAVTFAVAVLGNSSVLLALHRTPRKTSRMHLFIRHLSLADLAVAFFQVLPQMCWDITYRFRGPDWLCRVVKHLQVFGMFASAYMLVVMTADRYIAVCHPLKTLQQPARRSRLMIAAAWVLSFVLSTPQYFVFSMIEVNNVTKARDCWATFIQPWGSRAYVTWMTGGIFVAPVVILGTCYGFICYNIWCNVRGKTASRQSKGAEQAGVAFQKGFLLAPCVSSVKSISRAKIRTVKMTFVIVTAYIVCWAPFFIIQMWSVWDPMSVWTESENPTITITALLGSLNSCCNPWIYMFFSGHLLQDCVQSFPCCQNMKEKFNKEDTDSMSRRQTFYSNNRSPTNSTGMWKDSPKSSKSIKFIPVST

Cmax ([1]; male, C57BL/6J, mouse, plasma, sc, 1 mg/kg): 216 nM | free Cmax [1, 4]: 191 nM | time of Cmax postdose [1, 4]: 0.25 h | clearance [2]: 17.1 mL/min/kg | half-life [2]: 7.2 min | OTR % agonist (hOTR (oxytocin receptor)): 100 (n = 70) % | V1a % agonist (V1a receptor): 94 (n = 70) % | Cmax [3, 5]: 65.4 nM | half-life [3, 5]: 7.3 h | free Cmax ([3]; mice, s.c. 20 mg/kg, depot formulation): 58.2 nM
Structure (SMILES): CC[C@H](C)[C@@H]1NC(=O)[C@H](Cc2ccc(O)cc2)NC(=O)[C@@H](N)CSSC[C@@H](C(=O)N2CCC[C@H]2C(=O)N[C@@H](CC(C)C)C(=O)NCC(N)=O)NC(=O)[C@H](CC(N)=O)NC(=O)[C@H](CCC(N)=O)NC1=O [OT, Oxytocin]
